Source: paper PMC6137948 (Drug Design, Development and Therapy, 2018)
“Also recorded” adds a separate entry of the source.

Assays:
S. aureus 3797 (VISA) = test: MIC, broth micro-dilution, pre-screening panel; assay type: cell-based, Staphylococcus aureus; conditions: S. aureus 3797 (VISA HIP-5836), Mueller Hinton broth
VISA = conditions: Introduction; cited from earlier work
[1] = tested on: non-immune activation of histamine release (inflammatory reaction to concanavalin A); test: Pseudoallergic inflammatory reaction on concanavalin A; assay type: in vivo; conditions: male CBA mice; single IV dose of MTD
[2] = tested on: vancomycin-intermediate resistant Staphylococcus aureus (VISA); test: MIC, pre-screening panel, summary for VISA strains; assay type: cell-based; conditions: summary of Table 1, S. aureus 3797 and 3798
CBA mice = test: Acute toxicity in mice; conditions: for MTD (LD10): CBA mice, single bolus IV injection in 5% glucose, Litchfield and Wilcoxon; for ratio between therapeutic (ED50) and toxic doses (MTD): ED50 in sepsis model / MTD in mice
S. aureus 3798 (VISA) = test: MIC, broth micro-dilution, pre-screening panel; assay type: cell-based, Staphylococcus aureus; conditions: S. aureus 3798 (VISA HIP-5827), Mueller Hinton broth
S. haemolyticus 602 = test: MIC, broth micro-dilution, pre-screening panel; assay type: cell-based, Staphylococcus haemolyticus; conditions: Mueller Hinton broth
E. faecalis 559 = test: MIC, broth micro-dilution, pre-screening panel; assay type: cell-based, Enterococcus faecalis; conditions: E. faecalis 559 (VSE), Mueller Hinton broth
E. faecium 568 = test: MIC, broth micro-dilution, pre-screening panel; assay type: cell-based, Enterococcus faecium; conditions: E. faecium 568 (VSE), Mueller Hinton broth
VRE = conditions: Introduction; cited from earlier work
S. epidermidis 533 = test: MIC, broth micro-dilution, pre-screening panel; assay type: cell-based, Staphylococcus epidermidis; conditions: Mueller Hinton broth
S. aureus (MRSA, n=255) = test: Antimicrobial susceptibility testing of clinical isolates; assay type: cell-based, Staphylococcus aureus
How it was run: (§1)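 Non-duplicate clinical isolates from hospitalised adults and children with community or nosocomial infections (skin/soft tissue, respiratory tract, bone, joint, urinary tract, abdominal). Tested per EUCAST recommendations by broth microdilution in Mueller Hinton broth following NCCLS procedures.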

E. faecalis (n=122) = test: as above; assay type: cell-based, Enterococcus faecalis
How it was run: as §1

[3] = tested on: genera Staphylococcus and Enterococcus; test: Antimicrobial susceptibility testing, panel of 676 isolates, summary; assay type: cell-based; conditions: for MIC90 for the genera Staphylococcus and Enterococcus: panel of 676 isolates, except for E. faecium
[4] = tested on: Coagulase-negative Staphylococcus (n=45); test: Antimicrobial susceptibility testing of clinical isolates; assay type: cell-based
How it was run: as §1

E. faecium (n=75) = test: Antimicrobial susceptibility testing of clinical isolates; assay type: cell-based, Enterococcus faecium; conditions: for MIC 50% (MIC50) / MIC 90% (MIC90): E. faecium n=75
S. aureus (strain 10) = test: Mouse model of staphylococcal sepsis; assay type: in vivo; conditions: staphylococcal sepsis in mice, IV
How it was run: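 Female SHK mice (22–25 g), quarantined 2 weeks, infected IV with mouse-adapted S. aureus strain 10 at lethal dose (LD100 3 × 10^8 CFU/mouse). Thirty minutes later, test compound given IV in 5% glucose at 6 doses (0.25–4.5 mg/kg); comparator glycopeptides at 2.5–7.5 and 0.5–5.0 mg/kg. Untreated infected controls included. Mortality recorded daily for 10 days. ED50 by Barents frequency-accumulation method; ratios from ED50 values.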

S. aureus (MSSA, n=179) = test: Antimicrobial susceptibility testing of clinical isolates; assay type: cell-based, Staphylococcus aureus
How it was run: as §1

[5] = tested on: panel of clinical isolates of Gram-positive microorganisms; test: MIC, pre-screening panel, summary for all tested strains; assay type: cell-based; conditions: text summary of Table 1, all strains of the pre-screening panel
[6] = VRE isolates of the E. faecium collection

Row | Substance | MIC (S. aureus 3797 (VISA)) [µg/mL] | pseudoallergic inflammatory reaction on concanavalin A, in words [1] | MICs against VISA strains [2] [mg/L] | MTD (LD10) (CBA mice) [mg/kg] | MIC (S. aureus 3798 (VISA)) [µg/mL] | MIC (S. haemolyticus 602) [µg/mL] | MIC (E. faecalis 559) [µg/mL] | MIC (E. faecium 568) [µg/mL] | activity against VRE, in words (VRE) | MIC (S. epidermidis 533) [µg/mL] | MIC 50% (MIC50) (S. aureus (MRSA, n=255)) [µg/mL] | MIC 90% (MIC90) (S. aureus (MRSA, n=255)) [µg/mL] | MIC 50% (MIC50) (E. faecalis (n=122)) [µg/mL] | MIC 90% (MIC90) (E. faecalis (n=122)) [µg/mL] | ratio between therapeutic (ED50) and toxic doses (MTD) (CBA mice; IV) | MIC90 for the genera Staphylococcus and Enterococcus [3] [µg/mL] | MIC 50% (MIC50) [4] [µg/mL] | MIC 90% (MIC90) [4] [µg/mL] | MIC 50% (MIC50) (E. faecium (n=75)) [µg/mL] | MIC 90% (MIC90) (E. faecium (n=75)) [µg/mL] | also measured
1 | Eremomycin [compound 2, reference compound] | 4 | statistically significant elevations of Me with respect to Mc | 4 to 8 | 877.9 | 4 | 0.25 | 0.5 | 0.5 | inactive | 0.25 |  |  |  |  |  |  |  |  |  |  | MIC against VISA (VISA): 8 µg/mL; acute toxicity, fold lower than that of 1 (CBA mice; by LD50, CBA mice, IV): ~3 fold
2 | Eremomycin piperidide [compound 6] | 0.5 |  | 0.5 to 2 |  | 2 |  |  | 0.5 |  | 0.13 |  |  |  |  |  |  |  |  |  |  | 
3 | Eremomycin pyrrolidide [compound 5] | 1 | did not induce pseudoallergic inflammatory reaction; also recorded: non-significant difference; also recorded: no histamine release activity | 0.5 to 2 | 119.7 | 1 | 0.25 | 0.25 | 0.13 |  | 0.25 | 0.25 | 0.5 | 0.25 | 0.5 | 1/150 | 0.5 | 0.25 | 0.5 | 0.125 | 4 | MICs against VISA strains ([2]; listed as eremomycin pyrrolidide (5)): 1 mg/L; acute toxicity, fold higher (CBA mice; by LD50 compared with 1, CBA mice, IV): about 2 fold; therapeutically efficient dose, fold smaller than MTD (CBA mice; mice, IV): 150 fold; potency exceeding that of vancomycin (1) ([3]; S. aureus, coagulase-negative Staphylococcus and Enterococcus strains): 2–4 dilutions; susceptibility of vancomycin-resistant E. faecium (VRE) strains, in words (E. faecium (n=75); [6]): susceptible; ED50 times lower than that for 1 (S. aureus (strain 10)): 5 times; ED50 times lower than that for 2 (S. aureus (strain 10)): 2.5 times; MIC 50% (MIC50) (S. aureus (MSSA, n=179)): 0.5 µg/mL; MIC 90% (MIC90) (S. aureus (MSSA, n=179)): 0.5 µg/mL
4 | Vancomycin [compound 1, reference compound] | 8 | statistically significant elevations of Me with respect to Mc | 4 to 8 | 360 | 8 | 2 | 2 | 2 | inactive | 2 | 1 | 2 | 1 | 2 | 1/90 | 1 to 2 | 2 | 2 | 1 | 2 | MIC for VISA isolates (VISA): ≥ 8 µg/mL; MIC for strains of vancomycin-resistant E. faecium (VRE) (E. faecium (n=75); [6]): > 64 µg/mL; number of resistant strains of E. faecium (VRE) (E. faecium (n=75); strains with MIC =64 mg/L (b1) / MIC >64 mg/L, number (% of strains)): 7 (8%); MIC 50% (MIC50) (S. aureus (MSSA, n=179)): 1 µg/mL; MIC 90% (MIC90) (S. aureus (MSSA, n=179)): 1 µg/mL
5 | Vancomycin piperidide [compound 4] | 1 |  | 0.5 to 2 |  | 1 |  |  | 0.5 |  | 0.5 |  |  |  |  |  |  |  |  |  |  | MICs against the tested strains [5]: 0.5 to 8 mg/L
6 | Vancomycin pyrrolidide [compound 3] | 4 |  |  |  | 8 | 0.5 | 2 | 1 |  | 0.5 |  |  |  |  |  |  |  |  |  |  | MICs against the tested strains [5]: 0.5 to 8 mg/L
